In data set [1] the test system is Syrian golden hamster. In words: Toxicity in syrian golden hamster infected with 10^2 CCID50 Yellow fever virus Jimenez assessed as weight change at 400 mg/kg/day, po administered twice daily for 8 days started 3 day post viral infection. Set-up: route oral. Conditions: in vivo. The data set is classed as organism-based, Mesocricetus auratus.
Data set [2] has as its system Syrian golden hamster. Kind of data set: Toxicity in syrian golden hamster infected with 10^2 CCID50 Yellow fever virus Jimenez assessed as weight change at 400 mg/kg/day, po administered twice daily for 8 days started 1 day post viral infection. On the set-up: route oral. To be noted: in vivo. The class given is organism-based, Mesocricetus auratus.
For data set [3], the system named is Syrian golden hamster. In words: Toxicity in syrian golden hamster infected with 10^2 CCID50 Yellow fever virus assessed as weight change in surviving animals at 400 mg/kg/day, po BID administered for 8 days started 5 days post viral challenge. The data set is classed as organism-based, Mesocricetus auratus. Set-up: route oral. Conditions: in vivo.
Data set [4] has as its system Syrian golden hamster. In words: Toxicity in syrian golden hamster assessed as number of animals alive at 400 mg/kg/day, po BID administered for 8 days. Set-up: route oral. Conditions: in vivo, 192 h. The data set is classed as organism-based, Mesocricetus auratus. A digest of the protocol:
(§1)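 Uninfected toxicity-control hamsters, three per group, were dosed p.o. in 0.4% carboxymethyl cellulose twice daily, 12 h apart, for 8 days. Deaths were recorded daily. Body weights were taken at 0, 3 and 6 dpi.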

Data set [5] relates to Syrian golden hamster. Kind of data set: Toxicity in syrian golden hamster infected with 10^2 CCID50 Yellow fever virus Jimenez assessed as weight change at 400 mg/kg/day, po administered twice daily for 8 days started 4 day post viral infection. The class given is organism-based, Mesocricetus auratus. On the set-up: route oral. Conditions: in vivo.
The nature of data set [6]: Selectivity index, ratio of CC50 for African green monkey vero cells to EC90 for Yellow fever virus 17D. The data set is classed as toxicity, cell-based. To be noted: read-out: Selectivity Index. A digest of the protocol:
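SI was calculated as the CC50 in uninfected Vero cells divided by the EC90 from the YFV 17D virus yield reduction assay in Vero cells.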

Data set [7] has as its system Syrian golden hamster. Kind of data set: Toxicity in syrian golden hamster infected with 10^2 CCID50 Yellow fever virus Jimenez assessed as weight change at 400 mg/kg/day, po administered twice daily for 8 days started 5 day post viral infection. The class given is organism-based, Mesocricetus auratus. On the set-up: route oral. Conditions: in vivo.
Data set [8] can be described thus: Cytotoxicity against African green monkey Vero cells by luciferase-based cell viability assay. Conditions: chlorocebus sabaeus. A digest of the protocol: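 Uninfected Vero cells exposed to compound were assayed for ATP content by luminescence (Cell-Titer Glo) to derive the CC50.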
Data set [9] concerns Syrian golden hamster. Kind of data set: Toxicity in syrian golden hamster infected with 10^2 CCID50 Yellow fever virus Jimenez assessed as weight change at 200 mg/kg/day, po administered twice daily for 8 days started 4 hrs prior to viral infection relative to control. Set-up: route oral. To be noted: in vivo. The data set is classed as organism-based, Mesocricetus auratus.

Data set [10] relates to Syrian golden hamster. Kind of data set: Toxicity in syrian golden hamster infected with 10^2 CCID50 Yellow fever virus Jimenez assessed as weight change at 400 mg/kg/day, po administered twice daily for 8 days started 4 hrs prior to viral infection relative to control. The data set is classed as organism-based, Mesocricetus auratus. On the set-up: route oral. Conditions: in vivo.

Data set [11] deals with Syrian golden hamster. Kind of data set: Toxicity in syrian golden hamster infected with 10^2 CCID50 Yellow fever virus Jimenez assessed as weight change at 400 mg/kg/day, po administered twice daily for 8 days started 2 day post viral infection. The class given is organism-based, Mesocricetus auratus. On the set-up: route oral. Conditions: in vivo.
The test system of data set [12] is Syrian golden hamster. In words: Toxicity in syrian golden hamster infected with 10^2 CCID50 Yellow fever virus Jimenez assessed as weight change at 100 mg/kg/day, po administered twice daily for 8 days started 4 hrs prior to viral infection. On the set-up: route oral. To be noted: in vivo. The data set is classed as organism-based, Mesocricetus auratus.
Data set [13] relates to Syrian golden hamster. In words: Toxicity in syrian golden hamster infected with 10^2 CCID50 Yellow fever virus assessed as weight change in non surviving animals at 400 mg/kg/day, po BID administered for 8 days started 5 days post viral challenge. The class given is organism-based, Mesocricetus auratus. On the set-up: route oral. To be noted: in vivo.
The test system of data set [14] is Syrian golden hamster. Kind of data set: Toxicity in syrian golden hamster infected with 10^2 CCID50 Yellow fever virus assessed as weight change in non surviving animals at 400 mg/kg/day, po BID administered for 8 days started 4 days post viral challenge. Set-up: route oral. The class given is organism-based, Mesocricetus auratus. To be noted: in vivo.
For data set [15], the system named is Syrian golden hamster. In words: Toxicity in syrian golden hamster assessed as weight change at 400 mg/kg/day, po BID administered for 8 days. The data set is classed as organism-based, Mesocricetus auratus. Set-up: route oral. Conditions: in vivo, 192 h. A digest of the protocol: as §1
The subject of data set [16] is Syrian golden hamster. Kind of data set: Toxicity in syrian golden hamster infected with 10^2 CCID50 Yellow fever virus assessed as weight change in surviving animals at 400 mg/kg/day, po BID administered for 8 days started 4 days post viral challenge. The class given is organism-based, Mesocricetus auratus. On the set-up: route oral. Conditions: in vivo.
Data set [17] relates to Yellow fever virus. Kind of data set: Antiviral activity against Yellow fever virus 17D infected in African green monkey Vero cells assessed as inhibition of virus induced cytopathic effect by luciferase reporter gene assay. The data set is classed as functional, cell-based. A general note: Protection from cytopathic effect is a common read-out in antiviral testing.
Data set [18] relates to Yellow fever virus. In words: Antiviral activity against 10^2 CCID50 Yellow fever virus Jimenez infected in syrian golden hamster assessed as mean day of death […] at 32 mg/kg/day, po administered twice daily for 8 days started 4 hrs prior to viral infection relative to control. The data set is classed as functional.
The test system of data set [19] is Yellow fever virus. Kind of data set: Antiviral activity against Yellow fever virus 17D infected in African green monkey Vero cells assessed as inhibition of virus induced cytopathic effect by microscopic analysis. The class given is functional, cell-based.
The test system of data set [20] is Yellow fever virus. Kind of data set: Antiviral activity against 10^2 CCID50 Yellow fever virus Jimenez infected in syrian golden hamster assessed as mean day of death […] at 10 mg/kg/day, po administered twice daily for 8 days started 4 hrs prior to viral infection relative to control. The data set is classed as functional.
Data set [21] has as its system Yellow fever virus. In words: Antiviral activity against 10^2 CCID50 Yellow fever virus Jimenez infected in syrian golden hamster assessed as serum survival of animal at 32 mg/kg/day, po administered twice daily for 8 days started 4 hrs prior to viral infection. The class given is functional, organism-based.
Data set [22] deals with Yellow fever virus. In words: Antiviral activity against Yellow fever virus 17D infected in African green monkey Vero cells assessed as time required for inhibition of viral replication at 6400 uM up to 12 hrs post-viral infection. The data set is classed as functional, cell-based.
Data set [23] deals with Yellow fever virus. In words: Antiviral activity against Yellow fever virus 17D infected in African green monkey Vero cells assessed as inhibition of virus induced cytopathic effect […] by NR dye uptake assay. The class given is functional, cell-based.
The test system of data set [24] is Syrian golden hamster. Kind of data set: Toxicity in syrian golden hamster infected with 10^2 CCID50 Yellow fever virus Jimenez assessed as weight change at 32 mg/kg/day, po administered twice daily for 8 days started 4 hrs prior to viral infection relative to control. The data set is classed as organism-based, Mesocricetus auratus. Set-up: route oral. Conditions: in vivo.

Data set [25] deals with Yellow fever virus. In words: Antiviral activity against Yellow fever virus 17D infected in African green monkey Vero cells assessed as reduction in virus yield. The data set is classed as functional. A digest of the protocol: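 Virus yield reduction in Vero cells infected with YFV 17D after compound exposure, with progeny virus titred by CCID50. The EC90 was averaged over separate experiments.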

Data set [26] concerns Yellow fever virus. Kind of data set: Antiviral activity against 10^2 CCID50 Yellow fever virus Jimenez infected in syrian golden hamster assessed as serum ALT level at 32 mg/kg/day, po administered twice daily for 8 days started 4 hrs prior to viral infection. The class given is functional.
The test system of data set [27] is Yellow fever virus. In words: Antiviral activity against 10^2 CCID50 Yellow fever virus Jimenez infected in syrian golden hamster assessed as reduction in viral titer in liver at 32 mg/kg/day administered twice daily for 8 days started 6 days post infection by quantitative RT-PCR analysis. The data set is classed as functional.
Data set [28] has as its system Yellow fever virus. Kind of data set: Antiviral activity against 10^2 CCID50 Yellow fever virus Jimenez infected in syrian golden hamster assessed as mean day of death […] at 50 mg/kg/day, po administered twice daily for 8 days started 4 hrs prior to viral infection relative to control. The class given is functional.
The test system of data set [29] is Yellow fever virus. Kind of data set: Antiviral activity against 10^2 CCID50 Yellow fever virus Jimenez infected in syrian golden hamster assessed as serum ALT level at 10 mg/kg/day, po administered twice daily for 8 days started 4 hrs prior to viral infection. The data set is classed as functional.
The test system of data set [30] is Yellow fever virus. Kind of data set: Antiviral activity against 10^2 CCID50 Yellow fever virus Jimenez infected in syrian golden hamster assessed as serum survival of animal at 50 mg/kg/day, po administered twice daily for 8 days started 4 hrs prior to viral infection. The data set is classed as functional, organism-based.
Data set [31] deals with Syrian golden hamster. Kind of data set: Toxicity in syrian golden hamster infected with 10^2 CCID50 Yellow fever virus Jimenez assessed as weight change at 10 mg/kg/day, po administered twice daily for 8 days started 4 hrs prior to viral infection relative to control. The class given is organism-based, Mesocricetus auratus. On the set-up: route oral. Conditions: in vivo.

This note sets out measurements from ChEMBL document CHEMBL1629577, “Activity of T-705 in a hamster model of yellow fever virus infection in comparison with that of a chemically related compound, T-1106” (Antimicrob Agents Chemother, 2009).

Activity calls are given as the source filed them. The rule behind the calls is not given here.

For orientation: CC50 means the concentration that lowers cell viability or growth by half. Consider `NC(=O)c1nc(F)c[nH]c1=O` [FAVIPIRAVIR], for which the Activity is on record as -4.1 g in data set [1]; -0.3 g in data set [2]; -2.8 g in data set [3]; “Non-toxic” in data set [4]; -3 g in data set [5]; -4.5 g in [7]. The Activity was 2.2 g in data set [9]; 5.2 g in data set [10]; 0 g in [11]; -2.9 g in data set [12]; -7.3 g in [13]; -18.5 g in data set [14]. The Activity amounted to 5.3 g in data set [15] and 2.2 g in [16]. Also, the selectivity ratio in data set [6] was greater than 19. This compound showed a half-maximal cytotoxic concentration (CC50) in data set [8] greater than 6370 µM.
By EC50 is commonly meant the midpoint of the concentration-response curve. For orientation: EC90 means the concentration at which the effect reaches the 90% level. `NC(=O)c1nccn([C@@H]2O[C@H](CO)[C@@H](O)[C@H]2O)c1=O`: the EC50 in data set [17] stood at 2630 µM; in data set [19] it was 1080 µM; in data set [23] it was 1800 µM. Further, the values for the Time in [18] and in data set [20] were greater than 21 days and 8 days, respectively. Moreover, the selectivity ratio in data set [6] is greater than 3.6. The outcome in [21] and in data set [22] was Active. The CC50 in data set [8] was greater than 4000 µM. The Activity in [24] is 0.2 g; in [26] it was 154 IU/L; in data set [27], 85 IU/L. Besides, the EC90 in [25] was 1110 µM.
Take `NC(=O)c1ncn([C@@H]2O[C@H](CO)[C@@H](O)[C@H]2O)n1` [RIBAVIRIN]: the Time in data set [28] is greater than 21 days. Further, in data set [19], the EC50 came out at 28 µM. The selectivity ratio in [6] is greater than 6. The results for the Activity in data set [29] and in data set [31] were 103 IU/L and 2.4 g, respectively. Besides, in [8], the CC50 was greater than 4100 µM. In addition, in [30], the result was Active. For the same compound, the 90% effect concentration (EC90) in data set [25] amounted to 690 µM.
